Measurements as given in the array DNA melting data of Ke et al. (doi:10.1101/2024.01.08.574731).

What was measured:
[1] = melting temperature; fluorescence melt of hairpins on a sequencing array, two-state fit, raised by 9.35 °C to match UV melts; details: sodium 0.088 M
Outline: (§1)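 Hairpins were imaged by Cy3 fluorescence on a sequenced MiSeq flow cell with annealed Cy3 and quencher oligos, in 50 mM Na-HEPES pH 8.0, 25 mM NaCl, in 2.5 °C steps up to 60 °C. Bootstrapped two-state fits of normalised signals gave melting temperature and folding enthalpy. Four replicates were combined by inverse variance, and fitted temperatures were raised by 9.35 °C to match UV melts.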

[2] = folding enthalpy; higher = less favourable; fluorescence melt of hairpins on a sequencing array, two-state fit; details: sodium 0.088 M
Outline: as §1

GCAGATCGAAAGATTGC (((.(((....)))))) gave a Tm [1] of 44.1 °C and a folding enthalpy [2] of -23.1 kcal/mol.
Work on GCAGATGGAAACATCCGC ((.((((....)))).)) yielded a Tm [1] of 42.5 °C and a folding enthalpy [2] of -23.9 kcal/mol.
For GCAGCACCGAAAGGTTGC (((..(((....)))))), the Tm [1] was 43.9 °C and the folding enthalpy [2] was -14 kcal/mol.
With GCAGCAGGAAACCACTGC ((((..(....)..)))) the Tm [1] was 34.7 °C and the folding enthalpy [2] was -18.8 kcal/mol.
With GCAGCCGAAAGGCCCTGC ((((((....)))..))) the Tm [1] was 34.8 °C and the folding enthalpy [2] was -12.5 kcal/mol.
For GCAGCCGAAAGGCGGTGC ((((((....)))..))), the Tm [1] was 57.1 °C and the folding enthalpy [2] was -15 kcal/mol.
Work on GCAGCCGGAAACGGCCAC (..((((....))))..) yielded a Tm [1] of 36.2 °C and a folding enthalpy [2] of -9.09 kcal/mol.
In the case of GCAGCGCGAAAGCACGGC ((.(.((....)).).)), the Tm [1] is reported as 53.9 °C and the folding enthalpy [2] is reported as -22.9 kcal/mol.
GCAGCGCGAAAGCCCCGC ((.(.((....)).).)) gave a Tm [1] of 37 °C and a folding enthalpy [2] of -9.42 kcal/mol.
GCAGCGCGAAAGCGAGGC ((..(((....)))..)) showed a Tm [1] of 63.8 °C and a folding enthalpy [2] of -19.2 kcal/mol.
With GCAGCGCGAAAGCGGAGC ((..(((....)))..)) the Tm [1] was 56 °C and the folding enthalpy [2] was -17.7 kcal/mol.
In the case of GCAGCGCGAAAGCGTGC (((.(((....)))))), the Tm [1] is reported as 62.2 °C and the folding enthalpy [2] is reported as -14 kcal/mol.
With GCAGCGCGAAAGCTCTGC ((((.((....)).)))) the Tm [1] was 62 °C and the folding enthalpy [2] was -31.9 kcal/mol.
Sequence GCAGCGCGAAAGCTGTGC (((..((....))..))) has a Tm [1] of 44.8 °C and a folding enthalpy [2] of -18.8 kcal/mol.
Work on GCAGCGGGAAACCGCCAC (..((((....))))..) yielded a Tm [1] of 29.8 °C and a folding enthalpy [2] of -8.97 kcal/mol.
GCAGCTGGAAACAGCCAC (..((((....))))..) gave a Tm [1] of 31 °C and a folding enthalpy [2] of -10.6 kcal/mol.
GCAGGACCGAAAGGTTGC (((..(((....)))))) showed a Tm [1] of 44.8 °C and a folding enthalpy [2] of -20.7 kcal/mol.
GCAGGACGAAAGTCTTGC (((.(((....))).))) gave a Tm [1] of 58.5 °C and a folding enthalpy [2] of -41.5 kcal/mol.
Sequence GCAGGAGGAAACTTCTGC ((((.((....)).)))) has a Tm [1] of 49.9 °C and a folding enthalpy [2] of -39.5 kcal/mol.
Work on GCAGGCGAAAGCCGATGC ((((((....)))..))) yielded a Tm [1] of 53.9 °C and a folding enthalpy [2] of -13.3 kcal/mol.
GCAGGCGAAAGCCGGTGC ((((((....)))..))) gave a Tm [1] of 53.8 °C and a folding enthalpy [2] of -14.5 kcal/mol.
GCAGGCGGAAACACCTGC (((((.(....).))))) showed a Tm [1] of 54.1 °C and a folding enthalpy [2] of -48.9 kcal/mol.
Work on GCAGGCGGAAACGCCCGC ((.((((....)))).)) yielded a Tm [1] of 59.3 °C and a folding enthalpy [2] of -15.8 kcal/mol.
For GCAGGCGGAAACGCCTAC (.(((((....))))).), the Tm [1] was 43.9 °C and the folding enthalpy [2] was -9.53 kcal/mol.
With GCAGGCGGAAACGCTTGC (((.(((....))).))) the Tm [1] was 62.1 °C and the folding enthalpy [2] was -38.5 kcal/mol.
Sequence GCAGGCTCGAAAGAGTGC (((..(((....)))))) has a Tm [1] of 36.6 °C and a folding enthalpy [2] of -19.8 kcal/mol.
With GCAGGGCGAAAGCACCGC ((.(.((....)).).)) the Tm [1] was 57.7 °C and the folding enthalpy [2] was -16 kcal/mol.
Work on GCAGGGCGAAAGCCTGGC ((..(((....)))..)) yielded a Tm [1] of 59.8 °C and a folding enthalpy [2] of -20.2 kcal/mol.
Work on GCAGGGCGAAAGCGGTGC (((..((....))..))) yielded a Tm [1] of 52.8 °C and a folding enthalpy [2] of -21.4 kcal/mol.
With GCAGGGCGAAAGCGTTGC (((..((....))..))) the Tm [1] was 54.1 °C and the folding enthalpy [2] was -19.1 kcal/mol.
For GCAGGGCGAAAGCTTTGC (((..((....))..))), the Tm [1] was 50.7 °C and the folding enthalpy [2] was -19.8 kcal/mol.
In the case of GCAGGGGGAAACCCCCGC ((.((((....)))).)), the Tm [1] is reported as 61.6 °C and the folding enthalpy [2] is reported as -14.5 kcal/mol.
GCAGGGTCGAAAGACTGC (((..(((....)))))) showed a Tm [1] of 45.8 °C and a folding enthalpy [2] of -23.4 kcal/mol.
Sequence GCAGGTACGAAAGTATGC (((..(((....)))))) has a Tm [1] of 33.9 °C and a folding enthalpy [2] of -18 kcal/mol.
Sequence GCAGGTCGAAAGACTGC (((.(((....)))))) has a Tm [1] of 55.9 °C and a folding enthalpy [2] of -29.8 kcal/mol.
With GCAGGTGGAAACACCTAC (.(((((....))))).) the Tm [1] was 39.3 °C and the folding enthalpy [2] was -15.4 kcal/mol.
With GCAGTACGAAAGTAATGC (((.(((....))).))) the Tm [1] was 55.4 °C and the folding enthalpy [2] was -40 kcal/mol.
